# Measured values gathered from unrelated publications.
# Protocols differ between the studies behind these lines.
# Target: Serine/threonine-protein kinase 3 (STK3, Homo sapiens, UniProt Q13188)
# One construct used (Q13188 1-491): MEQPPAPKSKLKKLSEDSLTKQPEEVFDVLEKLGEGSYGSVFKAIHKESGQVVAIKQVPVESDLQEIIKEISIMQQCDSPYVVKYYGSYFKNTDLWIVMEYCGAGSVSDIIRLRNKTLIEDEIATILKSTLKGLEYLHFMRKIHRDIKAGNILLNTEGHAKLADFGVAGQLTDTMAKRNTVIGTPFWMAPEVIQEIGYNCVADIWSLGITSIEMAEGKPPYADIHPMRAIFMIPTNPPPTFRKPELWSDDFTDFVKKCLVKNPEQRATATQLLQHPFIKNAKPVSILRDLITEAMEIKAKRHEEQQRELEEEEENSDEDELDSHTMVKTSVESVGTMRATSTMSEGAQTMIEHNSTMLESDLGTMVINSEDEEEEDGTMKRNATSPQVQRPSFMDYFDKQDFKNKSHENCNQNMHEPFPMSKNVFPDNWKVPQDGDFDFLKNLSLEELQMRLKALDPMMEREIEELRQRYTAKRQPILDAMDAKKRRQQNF
test,conditions,remaining binding,SMILES
binding,1 µM,100%,N[C@H]1CCN(c2nccc(-c3cnn4ncccc34)n2)C1
"cell-free assay, competition with immobilised ligand",5 µM,99%,COc1ncc2cc3ccccc3nc2c1C#N
"cell-free assay, competition with immobilised ligand",1 µM,100%,Cc1cc(NC(=O)c2cccc(S(F)(F)(F)(F)F)c2)cc(-n2ccn3nc(-c4cccnc4)cc23)c1
"binding, competition with immobilised ligand",10 µM,12%,c1cncc(-c2cccc(Nc3nccc(NC4CCCCC4)n3)c2)c1
binding,1 µM,100%,Cc1cnn2ncc(-c3ccnc(N(C)C)n3)c2c1
"binding, competition with immobilised ligand",1 µM,88%,O=C(NCCCN1CCOCC1)c1ccc(Nc2nccc(-c3cc4ccccc4s3)n2)cc1
"cell-free assay, competition with immobilised ligand",1 µM,80%,O=C(Nc1cccnn1)N1CC(C/C=C/c2cncc(Oc3ccc(C(F)(F)F)cn3)n2)C1
binding,1 µM,100%,CN(CCCC(F)(F)F)c1nccc(-c2cnn3ncccc23)n1
"binding, competition with immobilised ligand",1 µM,16%,O=C(c1ccc(Nc2ncc(Cl)c(-c3ccc(Cl)s3)n2)cc1)N1CCC(N2CCCC2)CC1
"binding, competition with immobilised ligand",1 µM,87%,Nc1ncc2c(n1)-c1c([nH]c3ccc(C#CC4CC4)cc13)CCCC2
"binding, competition with immobilised ligand",0.1 µM,74%,C[C@@H](c1ccc(-n2cnc3c(N)ncnc32)cc1)N1CCc2nn(C)c(Cc3ccccc3)c2C1=O
binding,1 µM,92%,C[C@H]1CCN(c2nccc(-c3cnn4ncccc34)n2)C1
"cell-free assay, competition with immobilised ligand",1 µM,100%,CC(=O)Nc1c(C(C)=O)c(=O)n(C)c2nc(-c3ccc(Cl)cc3Cl)c(-c3ccc(Cl)cc3)cc12
"binding, competition with immobilised ligand",1 µM,95%,COc1cnc(Nc2cccc(S(N)(=O)=O)c2)nc1N1CCN(c2ccccc2)CC1
"binding, competition with immobilised ligand",1 µM,100%,O=C(Nc1c[nH]nc1C(=O)NC1CCNCC1)c1cc(F)cc(F)c1
"cell-free assay, competition with immobilised ligand",1 µM,98%,CN([C@@H]1CCc2c(CC(=O)O)c3cc(S(C)(=O)=O)ccc3n2C1)S(=O)(=O)c1ccc(F)cc1
binding,1 µM,100%,CN(C)c1nccc(-c2cnn3ncccc23)n1
"binding, competition with immobilised ligand",1 µM,65%,O=C(c1ccc(Nc2ncc(Cl)c(-c3cc4ccccc4s3)n2)cc1)N1CCC(N2CCCC2)CC1
"cell-free assay, competition with immobilised ligand",1 µM,96%,Cc1c(NC(=O)c2cc(C(N)=O)nc3cc(F)ccc23)c(C(F)(F)F)nn1Cc1ccc(C#N)cc1
binding,1 µM,81%,c1cnn2ncc(-c3ccnc(N4CCC45COC5)n3)c2c1
"cell-free assay, competition with immobilised ligand",1 µM,100%,CC(C)(O)c1cncc(-c2nc3ccc(F)cc3n2C2CC2)c1
binding,1 µM,62%,CN(C)c1nccc(-c2cnc3ncccn23)n1
